From PubChem BioAssay
TNAP inh hiacc: inhibitors of human TNAP at high phosphate acceptor concentration | AID 1135 | actives 0.03% (n = 200,000) | inhibition, % at 20 µM | purified TNAP, CDP-star luminescence, 1 M DEA | P05186;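 active = over 50% inhibition of tissue-nonspecific alkaline phosphatase at 20 µM in the single-dose screen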;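 also: plate controls were DMSO wells for no effect and EDTA-quenched wells as full inhibition for full effect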
Target sequence (P05186 whole entry, looked up): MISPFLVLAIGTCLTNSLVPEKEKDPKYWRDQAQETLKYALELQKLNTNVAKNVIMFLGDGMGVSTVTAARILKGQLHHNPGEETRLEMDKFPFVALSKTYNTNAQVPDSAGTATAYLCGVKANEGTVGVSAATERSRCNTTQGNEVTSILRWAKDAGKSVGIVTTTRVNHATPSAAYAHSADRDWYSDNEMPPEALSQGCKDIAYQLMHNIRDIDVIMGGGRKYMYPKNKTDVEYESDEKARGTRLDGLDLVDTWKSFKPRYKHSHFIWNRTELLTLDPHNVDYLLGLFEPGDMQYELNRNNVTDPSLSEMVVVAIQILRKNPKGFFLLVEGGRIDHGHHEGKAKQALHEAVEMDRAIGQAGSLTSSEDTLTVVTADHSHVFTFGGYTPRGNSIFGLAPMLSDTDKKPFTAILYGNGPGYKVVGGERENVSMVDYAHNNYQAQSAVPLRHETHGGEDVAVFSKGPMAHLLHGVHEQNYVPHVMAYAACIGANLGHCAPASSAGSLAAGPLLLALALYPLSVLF
PTEN del growth: suppresses growth of cells with PTEN deletion; HCT116 PTEN-null viability, CellTiter-Glo, 60 h; stronger effect = lower value; viability, % at 10 µM; actives 1.2% (n = 140,000); AID 827;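 active = viability at or below a set limit, 4 SD under the median of all tested compounds, cut at about 3.7% in these data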;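 also: PTEN knockout HCT116 line with beta catenin targeted HCT116 as companion control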
TNAP inh noacc: blocks human TNAP activity with no phosphate acceptor present; purified TNAP, CDP-star luminescence, 30 min; AID 1012; actives 0.26% (n = 200,000); P05186; inhibition, % at 20 µM;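 active = tissue-nonspecific alkaline phosphatase inhibition above about 50% at 20 µM in the single-dose screen, limit read from the data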;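 also: 0% = DMSO negative control and 100% = EDTA positive control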
HCT116 bCat-KO: beta-catenin-lacking colon tumor cell growth suppression; viability, % at 10 µM; actives 1.5% (n = 140,000); HCT116 beta-catenin knockout viability, CellTiter-Glo, 60 h; stronger effect = lower value;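 active = viability at or under a set limit, the compound median less 4 SD, cut at about 6% in these data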;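 also: 0% = Hyamine 1622 control at 20 µM and 100% = untreated cell control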
L major viab: inhibitors of Leishmania major promastigote growth. Leishmania major promastigotes, resazurin fluorescence viability. actives 9% (n = 200,000). inhibition, % at 10 µM; in the data active = inhibition above about 50%;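 also: promastigotes grown with compound for 44 hours at 28 °C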
TNAP act hiacc: activators of human TNAP at high phosphate acceptor concentration; 200,000 tested, under 10 active; purified TNAP, CDP-star luminescence, 1 M DEA, 30 min; stronger effect = higher value; 0 = EDTA background, 1 = DMSO-only activity; P05186; activation factor at 20 µM; AID 1136;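 active = activation factor at least 2 at 20 µM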
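Assay system: human TNAP; Input: enzyme diluted 1/800 final; Reagent: CDP-star luminogenic substrate at 100 µM final; Timing: 30 min, room temperature; Signal: luminescence; Evaluation: TNAP activation factor scaled between EDTA and DMSO control wells.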
* marks the source's active call; other numbers are inactive results; . = no result given. Shown are actives, neighbours in structure and some others; about 9.6% of the full set was active somewhere.

SMILES	TNAP inh hiacc	PTEN del growth	TNAP inh noacc	HCT116 bCat-KO	L major viab	TNAP act hiacc
C=CCn1nc([N+](=O)[O-])nc1Sc1cccc2cccnc12	-2	1.8*	-2	2.1*	58*	1
CCn1c(CSCc2ccc(F)cc2)nnc1SCC(=O)N1CCN(c2ccccc2)CC1	-4	91	-13	78	63*	1
Cc1cc(C)c2c(c1)/C(=C/C(=O)c1ccc(Br)s1)C(=O)N2	5	1.8*	1	1.8*	100*	1
COc1ccc(/C=C/C(=O)OCC(=O)c2c(N)n(C)c(=O)n(C)c2=O)c(OC)c1	-7	.	-9	.	-9	1.1
CC1CCN(CCC(=O)Nc2ccc(Cl)cc2)CC1	-7	.	-8	.	4	1.1
Cc1ccsc1CN1CC(=O)N(c2c(C)cccc2C)C1=S	-2	.	-16	.	53*	1
CCn1c(C(=O)N2CCCC(C(=O)NCCCc3ccccc3)C2)cc2sccc21 (stereo not given)	-11	77	-11	84	99*	1.1
S=C(NCCC(c1ccccc1)c1ccccc1)Nc1cccc(Cl)c1	-24	22	-84	19	59*	1.2
O=C(CCc1ccccn1)N1CCCC(CNS(=O)(=O)c2cccs2)C1 (stereo not given)	-6	.	-6	.	-2	1.1
COCCNC(=O)/C(C#N)=C/c1ccc(-c2ccc(S(=O)(=O)N3CCOCC3)cc2)o1	-4	88	-6	91	78*	1
Cc1cnc(C(=O)Nc2cccc3cccnc23)cn1	-6	10	-29	17	97*	1.1
Nc1nc(SCC(=O)c2cccc([N+](=O)[O-])c2)n[nH]1	1	103	-9	91	14	1
CCCC(=O)N1CCN(c2ccc(NC(=O)c3cccs3)cc2)CC1	0	.	-15	.	0	1
O=C(NCCN1CCOCC1)C1CCN(S(=O)(=O)N2CCCC2)CC1	-4	.	-13	.	2	1
CN(C(=O)COC(=O)c1ccc(=O)n(Cc2ccccc2)n1)c1ccccc1	0	.	-5	.	-1	1
COc1ccc(C[C@H]2CN3C(=NC[C@@H]3Cc3ccccc3)N2CCNC(=O)CCC2CCCCC2)cc1	-15	.	-19	.	58*	1.2
COc1ccc(CCN(Cc2cccs2)S(=O)(=O)c2ccc(S(=O)(=O)N3CCCCCC3)cc2)cc1OC	-2	88	4	75	-2	1
CCOc1ccc(NC(=S)NNC(=O)c2ccc(Br)cc2)cc1	-6	.	-138	.	6	1.1
CCCCNC(=O)N(c1c(N)n(Cc2ccccc2)c(=O)[nH]c1=O)C1CCCC1	-1	.	-5	.	-1	1
N#CC1=C(N)Oc2ccc3ccccc3c2C1c1cccnc1 (stereo not given)	1	.	-1	.	88*	1
CC(C)(C)CC(C)(C)NC(=S)NC1CCN(Cc2ccccc2)CC1	-4	20	-8	16	89*	1
Cc1ccc(SCCC(=O)OCC(=O)NCC2CCCCC2)cc1	-4	.	-15	.	1	1
O=c1[nH]c(/C(Cl)=C/c2cc(Cl)ccc2O)nc2cc(Cl)ccc12	-1	39	-16	32	49	1
CC(C)n1c(O)c(N=NC(=O)c2ccccc2NS(=O)(=O)c2cccs2)c2ccccc21	2	86	-7	100	-1	1
CCO[C@H]1OC(C(=O)N2CCN(Cc3ccc4c(c3)OCO4)CC2)=C[C@@H](c2ccccc2)[C@@H]1CCCO	-5	.	-6	.	18	1.1
SMILES	TNAP inh hiacc	PTEN del growth	TNAP inh noacc	HCT116 bCat-KO	L major viab	TNAP act hiacc
CSCCC(NC(=O)c1ccc(Cl)cc1)C(=O)OCC(=O)Nc1cc(Cl)ccc1C#N (stereo not given)	0	90	-3	82	54*	1
COc1cc(/C=N/Nc2ccc(S(N)(=O)=O)cc2)cc(OC)c1OC	-4	.	-9	.	-6	1
O=[N+]([O-])c1ccc(N/N=C/c2ccc(O)c(O)c2O)c(S(=O)(=O)N2CCOCC2)c1	35	.	30	.	28	0.6
Cc1ccc(C(=O)Nc2nc(C(C)(C)C)cs2)s1	-1	83	-5	53	55*	1
CCCn1c(N2CCN(Cc3ccc(Cl)cc3)CC2)nc2ccccc21	-6	.	-6	.	55*	1.1
CC(C)NC(=O)CN1CCC(O)(c2ccccc2)CC1	-5	98	-9	99	33	1
Cc1nn(S(=O)(=O)c2ccc(Cl)cc2)c(C)c1Sc1ccc([N+](=O)[O-])cc1	2	69	-7	74	82*	1
O=C(NC(C(=O)N/N=C/c1c2ccccc2cc2ccccc12)c1n[nH]c(=O)c2ccccc12)c1ccccc1 (stereo not given)	-4	79	0	85	93*	1
Cc1cc(C)c(S(=O)(=O)Nc2ccc(O)c(Sc3ncn[nH]3)c2)c(C)c1	1	94	72*	97	0	1
CC(=O)c1cccc(N2C(=NC(=O)C(C)C)SC3CS(=O)(=O)CC32)c1 (stereo not given)	-2	93	-5	106	-3	1
Cc1ccccc1S(=O)(=O)Cc1ccc(C(=O)NCc2ccc(F)cc2)o1	2	.	-1	.	9	1
CN(C)c1ccc(C(=S)N2CCN(Cc3ccccc3)CC2)cc1	-5	.	-5	.	20	1.1
Cc1ccc(C(C)n2cc(C(=O)NCCN3CCN(C)CC3)nn2)cc1 (stereo not given)	4	96	-7	98	92*	1
C=C1C(O)C[C@H]2C(=C)CCC3[C@H](OC(=O)[C@]3(O)CO)[C@@H]12 (stereo not given in full)	-2	0.5*	-9	0.7*	-4	1
Cc1cc(NC(=O)CSc2nnc(-c3c[nH]c4ccccc34)n2-c2ccc(Cl)cc2)no1	-5	95	-11	93	89*	1
O=C(CS(=O)(=O)Cc1ccccc1)Nc1ccc(S(=O)(=O)N2CCOCC2)cc1	-3	105	1	93	-4	1
CCOC(=O)C1=C(C)NC(=S)N(C(C)=O)C1c1ccc(Cl)cc1 (stereo not given)	0	0.9*	3	1.1*	0	1
Cc1ccc(-n2nc(CN3CCOCC3)c(-c3ccccc3)c2N)cc1Cl	4	70	-6	78	3	1
CCOc1ccccc1C(=O)N[C@H](C(=O)Nc1ccc(OC)c(S(=O)(=O)N2CCOCC2)c1)C(C)C	1	.	-2	.	-2	1
CC(C)(C)c1ccc(S(=O)(=O)Nc2cccc(C3OCCCO3)c2)cc1	-5	87	-18	86	86*	1.1
CC(=O)Nc1ccc(S(=O)(=O)NCC(=O)OCC(=O)NC23CC4CC(CC(C4)C2)C3)cc1	-4	103	-6	93	51*	1
O=C(Cc1csc(N2CCOCC2)n1)N/N=C/c1ccc(F)cc1	-4	94	-6	100	-3	1
CC(Sc1ccsc1[N+](=O)[O-])C(=O)NCc1ccco1 (stereo not given)	1	.	-8	.	30	1
O=c1ccn(CCc2c[nH]c3ccccc23)c2c1CCCC2	-4	.	-6	.	2	1
COc1ccc(CC2(CO)CCN(Cc3ccc(OC(F)(F)F)cc3)CC2)cc1	-6	.	-4	.	78*	1.1
